According to PMC2887059 (Journal of Medicinal Chemistry, 2010):
pIC50: −log10 of the molar value.

Key:
[1] = tested on: NF-κB activation induced by TNF-α; experiment: NF-κB activation through TNF-α stimulation; assay type: cell-based
[2] = Plasma protein binding, human plasma; assay type: in vitro ADME
[3] = Plasma protein binding, mouse plasma; assay type: in vitro ADME
[4] = Plasma stability, human plasma; assay type: in vitro ADME; conditions: human plasma/PBS; compound at 40 μM, 3 h
[5] = Plasma stability, mouse plasma; assay type: in vitro ADME; conditions: mouse plasma/PBS; compound at 40 μM, 3 h
[6] = Metabolic stability in human hepatic microsomes; assay type: in vitro ADME; conditions: 1 h
[7] = Metabolic stability in mouse hepatic microsomes; assay type: in vitro ADME; conditions: 1 h
[8] = In vivo dose-exposure profiling, single ip dose in male mice; conditions: 50 mg/kg ip, t = 3 h
Raf = experiment: KINOMEscan; assay type: binding; conditions: 10 μM
TLK1 = target: T1, TLK1 (Homo sapiens, UniProt Q9UKI8); experiment: KINOMEscan; assay type: binding; conditions: 10 μM
T1 sequence (Q9UKI8 1-766): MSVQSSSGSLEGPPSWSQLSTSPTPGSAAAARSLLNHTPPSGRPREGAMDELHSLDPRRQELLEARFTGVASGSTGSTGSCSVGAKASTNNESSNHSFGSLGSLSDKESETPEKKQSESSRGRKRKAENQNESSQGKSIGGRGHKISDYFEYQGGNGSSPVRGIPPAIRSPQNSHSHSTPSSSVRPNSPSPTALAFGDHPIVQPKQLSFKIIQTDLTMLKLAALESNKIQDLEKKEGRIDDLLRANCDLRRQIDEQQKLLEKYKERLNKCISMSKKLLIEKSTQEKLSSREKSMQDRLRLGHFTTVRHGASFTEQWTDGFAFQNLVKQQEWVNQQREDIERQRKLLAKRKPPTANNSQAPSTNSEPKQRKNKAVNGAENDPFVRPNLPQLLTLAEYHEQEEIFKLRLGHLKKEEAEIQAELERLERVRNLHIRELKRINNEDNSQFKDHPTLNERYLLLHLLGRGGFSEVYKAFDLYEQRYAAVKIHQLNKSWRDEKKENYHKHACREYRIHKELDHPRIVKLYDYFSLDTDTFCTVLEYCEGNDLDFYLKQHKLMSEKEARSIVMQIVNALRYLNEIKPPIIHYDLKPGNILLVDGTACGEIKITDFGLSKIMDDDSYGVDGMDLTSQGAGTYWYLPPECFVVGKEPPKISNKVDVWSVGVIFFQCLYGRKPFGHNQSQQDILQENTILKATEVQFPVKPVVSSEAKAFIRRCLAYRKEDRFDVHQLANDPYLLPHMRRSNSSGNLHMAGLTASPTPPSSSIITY

JAK2 = JAK2 (Homo sapiens, UniProt O60674); experiment: KINOMEscan; assay type: binding; conditions: 10 μM
JAK2, sequence (O60674 whole entry): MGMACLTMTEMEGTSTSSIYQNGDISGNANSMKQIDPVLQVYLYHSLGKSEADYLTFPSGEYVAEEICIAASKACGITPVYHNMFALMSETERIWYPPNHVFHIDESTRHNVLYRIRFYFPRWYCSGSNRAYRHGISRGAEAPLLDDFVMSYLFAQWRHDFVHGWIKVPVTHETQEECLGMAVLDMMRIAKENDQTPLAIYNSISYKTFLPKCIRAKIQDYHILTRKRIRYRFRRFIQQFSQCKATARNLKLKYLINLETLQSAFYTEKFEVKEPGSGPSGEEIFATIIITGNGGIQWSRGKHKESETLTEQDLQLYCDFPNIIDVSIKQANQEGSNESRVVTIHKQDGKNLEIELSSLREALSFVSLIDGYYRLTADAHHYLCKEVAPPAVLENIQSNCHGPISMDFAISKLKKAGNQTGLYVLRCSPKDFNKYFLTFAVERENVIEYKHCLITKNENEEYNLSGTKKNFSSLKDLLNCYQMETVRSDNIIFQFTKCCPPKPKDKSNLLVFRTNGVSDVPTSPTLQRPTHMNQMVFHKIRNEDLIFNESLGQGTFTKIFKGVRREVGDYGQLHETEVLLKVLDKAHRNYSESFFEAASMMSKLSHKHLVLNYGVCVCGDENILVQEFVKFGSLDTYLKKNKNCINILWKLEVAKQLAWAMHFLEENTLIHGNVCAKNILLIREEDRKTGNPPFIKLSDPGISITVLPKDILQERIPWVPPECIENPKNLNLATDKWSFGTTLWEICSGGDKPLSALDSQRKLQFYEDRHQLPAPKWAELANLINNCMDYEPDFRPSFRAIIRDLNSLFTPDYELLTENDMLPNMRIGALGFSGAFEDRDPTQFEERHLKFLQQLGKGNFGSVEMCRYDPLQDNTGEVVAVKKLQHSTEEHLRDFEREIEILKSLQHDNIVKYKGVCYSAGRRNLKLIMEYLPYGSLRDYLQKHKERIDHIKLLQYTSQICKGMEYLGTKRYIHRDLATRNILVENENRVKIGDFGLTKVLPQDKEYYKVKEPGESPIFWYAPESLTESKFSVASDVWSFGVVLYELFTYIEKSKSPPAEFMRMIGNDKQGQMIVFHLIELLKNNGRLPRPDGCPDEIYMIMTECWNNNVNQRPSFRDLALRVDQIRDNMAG

353 protein kinases = experiment: KINOMEscan broad kinome screen; assay type: binding; conditions: of 353 protein kinases surveyed, 10 μM
[9] = tested on: 92 targets (cloned human or rodent receptors, ion channels, and transporters); experiment: NIMH-PDSP receptor, ion channel and transporter panel; assay type: binding; conditions: of 92 targets screened, 10 μM
[10] = tested on: IL-8 production in HEK293 cells; experiment: IL-8 production induced by PKC activators in HEK293 cells; assay type: cell-based; conditions: Homo sapiens, HEK293, read-out: IC50, IL-8 production
[11] = tested on: IL-2 production by Jurkat T-cells; experiment: IL-2 production by Jurkat T-cells; assay type: cell-based; conditions: Homo sapiens, read-out: IC50, production of IL-2
Outline: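 Jurkat T cells were stimulated either with CD3/CD28 or with PMA/ionomycin in the presence of test compound. IL-2 production was measured and an IC50 derived.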

murine B-lymphocytes = experiment: Anti-IgM-stimulated proliferation of murine B-lymphocytes; assay type: cell-based; conditions: Mus musculus, read-out: IC50, proliferation of B-lymphocytes
[12] = tested on: NF-κB reporter gene activation (other pathways); experiment: NF-κB reporter gene activation by agonists of other NF-κB activation pathways; assay type: cell-based
PKC-β = conditions: concentrations up to 8 μM; cited from earlier work
PKC-θ = conditions: concentrations up to 8 μM; cited from earlier work
IKK-β = conditions: concentrations up to 8 μM; cited from earlier work
[13] = tested on: NF-κB activation (HEK293-NF-κB-Luc cells, PMA/ionomycin); assay type: cell-based, human; conditions: HEK293 NF-κB-luciferase reporter; for fold drop in activity relative to 1a: versus 1a

Cc1cc2nc(NCCCO)n(CC(=O)c3cc(C(C)(C)C)c(O)c(C(C)(C)C)c3)c2cc1C [Compound 1a, 1-(3,5-di-tert-butyl-4-hydroxyphenyl)-2-(2-((3-hydroxypropyl)amino)-5,6-dimethyl-1H-benzo[d]imidazol-1-yl)ethanone]
inhibition of NF-κB activation through TNF-α stimulation [1]: did not inhibit | plasma protein binding (% bound) human 1 μM ([2]; 1 μM): 99.9 % bound | plasma protein binding (% bound) human 10 μM ([2]; 10 μM): 99.8 % bound | plasma protein binding (% bound) mouse 1 μM ([3]; 1 μM): 99.8 % bound | plasma protein binding (% bound) mouse 10 μM ([3]; 10 μM): 99.9 % bound | plasma stability (% remaining) human [4]: 100/100 % remaining | plasma stability (% remaining) mouse [5]: 100/100 % remaining | microsome stability (% remaining) human 1 μM ([6]; 1 μM): 26 % remaining | microsome stability (% remaining) human 10 μM ([6]; 10 μM): 55 % remaining | microsome stability (% remaining) mouse 1 μM ([7]; 1 μM): 0.5 % remaining | microsome stability (% remaining) mouse 10 μM ([7]; 10 μM): 19 % remaining | observed tolerability of the cohort [8]: clear signs of morbidity | % inhibition of Raf (Raf): 57 % inhibition | % inhibition of TLK1 (TLK1): 70 % inhibition | % inhibition of JAK2 (JAK2): 53 % inhibition | number of kinases inhibited by more than 50% (353 protein kinases): three | number of targets with greater than 50% inhibition [9]: eight | pIC50 [10]: > 7.00 | pIC50 [11]: > 5.30 | pIC50 (murine B-lymphocytes): ~5.70 | inhibition of NF-κB reporter gene activation by agonists of the other NF-κB activation pathways [12]: failing to inhibit | suppression of PKC-β (PKC-β): failed to suppress | suppression of PKC-θ (PKC-θ): failed to suppress | suppression of IKK-β (IKK-β): failed to suppress

CC(C)(C)c1cc(C(=O)Cn2c(NCCCO)nc3cc(Br)ccc32)cc(C(C)(C)C)c1O [Compound 1b]
fold drop in activity relative to 1a [13]: 40−80 fold

CC(C)(C)c1cc(C(=O)Cn2c(NCCCO)nc3cc([N+](=O)[O-])ccc32)cc(C(C)(C)C)c1O [Compound 1e]
fold drop in activity relative to 1a [13]: 20 fold

Cc1cc2nc(N3CCC(O)CC3)n(CC(=O)c3cc(C(C)(C)C)c(O)c(C(C)(C)C)c3)c2cc1C [Compound 1k]
NF-κB inhibitory activity (in words) [13]: abolish activity

Cc1cc2nc(NCCCO)n(CC(=O)c3cc(C(C)(C)C)cc(C(C)(C)C)c3)c2cc1C [Compound 1l]
NF-κB inhibitory activity (in words) [13]: retained complete activity

Cc1cc2nc(NCCCO)n(CC(=O)c3cccc(C(C)(C)C)c3)c2cc1C [Compound 1m]
NF-κB inhibitory activity (in words) [13]: completely inactive

Cc1cc2nc(NCCCO)n(CC(=O)c3cccc(OC(C)(C)C)c3)c2cc1C [Compound 1n]
NF-κB inhibitory activity (in words) [13]: completely inactive

Cc1cc2nc(NCCCN=[N+]=[N-])n(CC(=O)c3cc(C(C)(C)C)c(O)c(C(C)(C)C)c3)c2cc1C [Compound 1o]
fold drop in activity relative to 1a [13]: ≤ 6 fold

C#CCCCCC(=O)OCCCNc1nc2cc(C)c(C)cc2n1CC(=O)c1cc(C(C)(C)C)c(O)c(C(C)(C)C)c1 [Compound 1p]
fold drop in activity relative to 1a [13]: ≤ 6 fold

Cc1c(C(C)(C)C)cc(O)cc1C(C)(C)C [Compound 9, 3,5-Di-t-butyl-4-methylphenol, reference compound]
NF-κB inhibitory activity (in words) [13]: inactive

Cc1cc(Cc2cc(C)cc(C(C)(C)C)c2O)c(O)c(C(C)(C)C)c1 [Compound 10, 6,6′-methylenebis-(2-tert-butyl-4-methylphenol), reference compound]
NF-κB inhibitory activity (in words) [13]: inactive

CC(C)(C)c1cc(C(=O)Cn2c(NCCCO)nc3ccc(Br)cc32)cc(C(C)(C)C)c1O [Compound 17b]
fold drop in activity relative to 1a [13]: 40−80 fold

CC(C)(C)c1cc(C(=O)Cn2c(NCCCO)nc3ccc([N+](=O)[O-])cc32)cc(C(C)(C)C)c1O [Compound 17e]
NF-κB inhibitory activity (in words) [13]: inactive

Cc1cc2ncn(CC(=O)c3cc(C(C)(C)C)c(O)c(C(C)(C)C)c3)c2cc1C [Compound 18]
NF-κB inhibitory activity (in words) [13]: significant loss of activity

Cc1cc2[nH]c(=O)n(CC(=O)c3cc(C(C)(C)C)c(O)c(C(C)(C)C)c3)c2cc1C [Compound 19]
NF-κB inhibitory activity (in words) [13]: essentially equipotent to 1a

CN[C@@H]1C[C@H]2O[C@@](C)([C@@H]1OC)n1c3ccccc3c3c4c(c5c6ccccc6n2c5c31)C(=O)NC4 [staurosporine, reference compound]
suppression of PKC-θ (PKC-θ): potent inhibition | suppression of IKK-β (IKK-β): potent inhibition
